Calls of active or inactive are those of the source. The rule behind the calls is not given here.
Tests used:
Nakaseomyces glabratus [1] = experiment: Antifungal activity against Candida glabrata DSM 11226 after 48 hrs; assay type: organism-based; conditions: in vivo
Summary of the method: (§1)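 MIC against the yeast strains determined according to DIN 58940-84; clotrimazole as positive control.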

Saccharomyces cerevisiae [2] = experiment: Antifungal activity against Saccharomyces cerevisiae DSM 1333 after 36 hrs by disc diffusion method; assay type: organism-based; conditions: in vivo
HL-60 = experiment: Cytotoxicity against human HL60 cells after 24 hrs by MTT assay; assay type: cell-based; conditions: HL-60, 24 h
Summary of the method: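 MTT colorimetric assay on HL-60 promyelocytic leukemia cells (RPMI 1640, 10% FBS, no antibiotics, 37 °C, 5% CO2) as a preliminary screen for unspecific cytotoxicity; cisplatin as reference.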

Nakaseomyces glabratus [3] = experiment: Antifungal activity against Candida glabrata DSM 11226 after 36 hrs by disc diffusion method; assay type: organism-based; conditions: in vivo
[4] = target: T1, 7-dehydrocholesterol reductase (Homo sapiens) (UniProt Q9UBM7); experiment: Inhibition of 7-dehydrocholesterol reductase in human HL60 cells assessed as accumulation of 7-dehydrocholesterol at 50 uM after 24 hrs by GC/MS analysis; assay type: cell-based; conditions: HL-60
T1 sequence (whole entry): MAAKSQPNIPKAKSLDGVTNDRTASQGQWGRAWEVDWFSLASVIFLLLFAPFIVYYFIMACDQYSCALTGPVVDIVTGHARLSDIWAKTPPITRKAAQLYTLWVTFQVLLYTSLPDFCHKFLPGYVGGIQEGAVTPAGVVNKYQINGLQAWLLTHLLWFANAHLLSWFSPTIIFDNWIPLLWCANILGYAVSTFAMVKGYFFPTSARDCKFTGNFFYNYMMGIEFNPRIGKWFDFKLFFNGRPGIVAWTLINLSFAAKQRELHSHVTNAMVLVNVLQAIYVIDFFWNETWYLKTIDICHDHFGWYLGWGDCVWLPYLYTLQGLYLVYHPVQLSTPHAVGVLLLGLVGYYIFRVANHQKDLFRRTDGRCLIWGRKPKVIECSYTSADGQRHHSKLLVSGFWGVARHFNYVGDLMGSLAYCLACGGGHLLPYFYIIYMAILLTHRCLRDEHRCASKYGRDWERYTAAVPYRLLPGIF
Summary of the method: (§2)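 HL-60 cells (1 × 10⁶) in lipid-free HL-60 medium given inhibitor at 50 μM or 1 μM (ethanol blank) for 24 h at 37 °C, 5% CO2. Pellet saponified in 1 M NaOH, 1 h at 70 °C, then TBME microextraction with cholestane internal standard. GC-MS sterol pattern compared with blanks and with AY 9944 and BM 15.766 references.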

[5] = Antifungal activity against Hyphopichia burtonii DSM 70663 after 36 hrs by disc diffusion method
[6] = Antibacterial activity against Streptococcus entericus DSM 14446 after 36 hrs by disc diffusion method
[7] = Antibacterial activity against Staphylococcus equorum DSM 20675 after 36 hrs by disc diffusion method
[8] = target: 3-beta-hydroxysteroid-Delta(8),Delta(7)-isomerase (Homo sapiens) (UniProt Q15125); experiment: Inhibition of delta8,7-isomerase in human HL60 cells assessed as accumulation of zymostenol at 50 uM after 24 hrs by GC/MS analysis; assay type: cell-based; conditions: HL-60; summary of the method: as §2
Yarrowia lipolytica [9] = experiment: Antifungal activity against Yarrowia lipolytica DSM 1345 after 48 hrs; assay type: organism-based; conditions: in vivo; summary of the method: as §1
Escherichia coli = experiment: Antibacterial activity against Escherichia coli DSM 426 after 36 hrs by disc diffusion method; assay type: organism-based; conditions: in vivo
Yarrowia lipolytica [10] = experiment: Antifungal activity against Yarrowia lipolytica DSM 1345 after 36 hrs by disc diffusion method; assay type: organism-based; conditions: in vivo
[11] = target: 3-beta-hydroxysteroid-Delta(8),Delta(7)-isomerase (Homo sapiens) (UniProt Q15125); experiment: Inhibition of delta8,7-isomerase in human HL60 cells assessed as accumulation of zymostenol at 1 uM after 24 hrs by GC/MS analysis; assay type: cell-based; conditions: HL-60; summary of the method: as §2
Saccharomyces cerevisiae [12] = experiment: Antimicrobial activity against Saccharomyces cerevisiae DSM 1333 after 48 hrs; assay type: organism-based; conditions: in vivo; summary of the method: as §1
[13] = Antibacterial activity against Pseudomonas antimicrobica DSM 8361 after 36 hrs by disc diffusion method; conditions: burkholderia gladioli
[14] = Antifungal activity against Aspergillus brasiliensis DSM 1988 after 36 hrs by disc diffusion method
[15] = target: T1, 7-dehydrocholesterol reductase (Homo sapiens); experiment: Inhibition of 7-dehydrocholesterol reductase in human HL60 cells assessed as accumulation of 7-dehydrocholesterol at 1 uM after 24 hrs by GC/MS analysis; assay type: cell-based; conditions: HL-60; summary of the method: as §2
[16] = target: T2, 7-dehydrocholesterol reductase (Homo sapiens, UniProt Q9UBM7); experiment: Inhibition of […]-mediated cholesterol biosynthesis in human HL60 cells assessed as inhibition of 2-[13C]acetate after 24 hrs GC/MS analysis; assay type: cell-based, HL-60
T2 sequence (Q9UBM7 whole entry): T1 sequence (whole entry)
Summary of the method: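 Whole-cell cholesterol synthesis in HL-60 cells, 24 h with inhibitor and sodium 2-¹³C-acetate; six concentrations plus blank, in triplicate. Newly made labeled cholesterol (m/z 372–379, 462–469) measured by GC-MS against cholestane and normalized to Bradford protein. % inhibition against untreated control fitted to a variable-slope sigmoid, bottom fixed at 0, giving IC50; BM 15.766 as reference.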

Sequence of 3-beta-hydroxysteroid-Delta(8),Delta(7)-isomerase (Homo sapiens) (Q15125 whole entry): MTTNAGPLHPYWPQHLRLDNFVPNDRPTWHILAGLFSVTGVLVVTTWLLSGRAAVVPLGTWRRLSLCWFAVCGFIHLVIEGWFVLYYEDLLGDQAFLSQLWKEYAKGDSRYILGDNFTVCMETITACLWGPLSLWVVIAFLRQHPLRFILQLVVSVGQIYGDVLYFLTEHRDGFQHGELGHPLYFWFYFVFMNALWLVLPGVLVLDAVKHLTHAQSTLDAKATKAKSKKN

SMILES | MIC (Nakaseomyces glabratus [1]) | Activity (Saccharomyces cerevisiae [2]) | IC50 (HL-60) | Activity (Nakaseomyces glabratus [3]) | 7-dehydrocholesterol accumulation (active/not active) [4] | Activity [5] | Activity [6] | Activity [7] | isomerase inhibition (active/not active) [8] | MIC (Yarrowia lipolytica [9]) | Activity (Escherichia coli) | Activity (Yarrowia lipolytica [10]) | inhibition (active/not active) [11] | MIC (Saccharomyces cerevisiae [12]) | Activity [13] | Activity [14] | 7-DHCR inhibition (active/not active) [15] | IC50 [16]
COc1ccc2c(c1)CCN(CCc1ccccc1)C2 | > 20 µg/mL | Non-toxic | > 50 µM | Non-toxic | inactive | Non-toxic | Non-toxic | Non-toxic | Active | > 20 µg/mL | Non-toxic | Non-toxic | Active | > 20 µg/mL | Non-toxic | Non-toxic | inactive | –
COc1ccc(CCN2CCc3cc(OC)ccc3C2)cc1 | > 20 µg/mL | Non-toxic | > 50 µM | Non-toxic | inactive | Non-toxic | Non-toxic | Non-toxic | Active | > 20 µg/mL | Non-toxic | Non-toxic | Active | > 20 µg/mL | Non-toxic | Non-toxic | inactive | –
COc1cc2c(cc1O)CCN(CCc1ccc(OC)c(OC)c1)C2 | > 20 µg/mL | Non-toxic | > 50 µM | Non-toxic | – | Toxic | Non-toxic | Non-toxic | – | > 20 µg/mL | Non-toxic | Non-toxic | – | > 20 µg/mL | Non-toxic | Non-toxic | Active | 7.3 µM
O=C(O)c1ccc(CCN2CCN(C/C=C/c3ccc(Cl)cc3)CC2)cc1 | – | – | – | – | – | – | – | – | – | – | – | – | – | – | – | – | – | 0.5 µM
Oc1ccc(CCN2CCc3cc(O)ccc3C2)cc1 | > 20 µg/mL | Non-toxic | > 50 µM | Non-toxic | Active | Non-toxic | Non-toxic | Non-toxic | – | > 20 µg/mL | Non-toxic | Non-toxic | – | > 20 µg/mL | Non-toxic | Non-toxic | inactive | –
COc1cccc(CCN2CCc3cc(O)c(OC)cc3C2)c1 | > 20 µg/mL | Non-toxic | > 50 µM | Non-toxic | – | Non-toxic | Non-toxic | Non-toxic | – | > 20 µg/mL | Non-toxic | Non-toxic | – | > 20 µg/mL | Non-toxic | Non-toxic | Active | 0.12 µM
COc1ccc(CCN2CCc3cc(OC)c(OC)cc3C2)cc1 | > 20 µg/mL | Non-toxic | > 50 µM | Non-toxic | inactive | Non-toxic | Non-toxic | Non-toxic | Active | > 20 µg/mL | Non-toxic | Non-toxic | Active | > 20 µg/mL | Non-toxic | Non-toxic | inactive | –
COc1ccc(CCN2CCc3cc(OC)c(O)cc3C2)cc1 | > 20 µg/mL | Non-toxic | > 50 µM | Non-toxic | inactive | Non-toxic | Non-toxic | Non-toxic | inactive | > 20 µg/mL | Non-toxic | Non-toxic | inactive | > 20 µg/mL | Non-toxic | Non-toxic | inactive | –
COc1ccc(CCN2CCc3cc4c(cc3C2)OCO4)cc1 | > 20 µg/mL | Non-toxic | > 50 µM | Non-toxic | inactive | Non-toxic | Non-toxic | Non-toxic | Active | > 20 µg/mL | Non-toxic | Non-toxic | Active | > 20 µg/mL | Non-toxic | Non-toxic | inactive | –
COc1cc2c(cc1O)CCN(CCc1ccccc1OC)C2 | > 20 µg/mL | Non-toxic | > 50 µM | Non-toxic | Active | Non-toxic | Non-toxic | Non-toxic | – | > 20 µg/mL | Non-toxic | Non-toxic | – | > 20 µg/mL | Non-toxic | Non-toxic | inactive | –
COc1cc2c(cc1O)CCN(CCc1ccc(F)cc1)C2 | > 20 µg/mL | Non-toxic | > 50 µM | Non-toxic | Active | Toxic | Non-toxic | Non-toxic | Active | > 20 µg/mL | Non-toxic | Non-toxic | – | > 20 µg/mL | Non-toxic | Non-toxic | Active | –
Clc1ccccc1C(c1ccccc1)(c1ccccc1)n1ccnc1 [CLOTRIMAZOLE] | < 1 µg/mL | – | – | – | – | – | – | – | – | < 1 µg/mL | – | – | – | < 1 µg/mL | – | – | – | –
COc1ccc(CCN2CCc3cc(O)c(OC)cc3C2)cc1 | > 20 µg/mL | Non-toxic | > 50 µM | Non-toxic | Active | Toxic | Non-toxic | Non-toxic | Active | > 20 µg/mL | Non-toxic | Non-toxic | – | > 20 µg/mL | Non-toxic | Non-toxic | Active | –

— ChEMBL document CHEMBL2169759, “A new class of selective and potent 7-dehydrocholesterol reductase inhibitors” (J Med Chem, 2012)
